Only some compounds are listed: those with a hit (about 1.2% of all), similar ones and a draw of the others.
CAL PDZ FP-1 – blocks peptide binding to human CAL PDZ domain; Q9HD26; purified CAL PDZ, TMR-peptide fluorescence polarization, 1 h; inhibition, % at 20 µM; actives 0.02% (n = 330,000);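 active = highest replicate inhibition of at least 40%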;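 also: plate controls were DMSO neutral control wells for no effect and unlabeled competitor peptide control wells for full effect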
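Test system: purified CerCALP PDZ construct; Compound dosing: one concentration, 20 µM compound; Also added: TMR-labelled reporter peptide T*-PRC34 bound in PDZ groove; Read-out: inhibition from polarization loss; Controls: unlabelled peptide and DMSO controls; Signal: FP readout, S and P plane fluorescence; Incubation: 1 h at RT.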
ARNT TACC3 PPI – ARNT/TACC3 interaction disruption. Q9Y6A5. AlphaScreen His-ARNT PAS-B/GST-TACC3 binding, luminescence; TACC3 fragment carries E629A point mutation. inhibition, % at 9.99 µM. actives 0.66% (n = 390,000);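 active = mean inhibition of replicates at least 50% and at least half of replicates each reaching 50%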;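 also: 0% = complete ARNT plus TACC3 wells and 100% = ARNT alone without TACC3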
CAL PDZ FP-2 – CAL PDZ (human) peptide binding inhibition | inhibition, % at 24.9 µM | purified CAL PDZ, TMR-peptide fluorescence polarization, 1 h | Q9HD26 | AID 602252 | actives 0.92% (n = 300,000);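 active = mean inhibition of at least 30% with at least half of replicates also reaching 30%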;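 also: 0% = DMSO neutral control and 100% = excess unlabeled competitor peptide PRC23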
CaV13 ICDI inh – Disruptors of the CACNA1D IQ motif to Ca2+-dependent inactivation inhibitor domain association, primary screening, Förster resonance energy transfer in intact living …; HEK cells, CFP/YFP FRET ICDI-IQ, plate reader, 10 min; percent FRET-ratio fall versus neutral wells; inhibition, % at 12.3 µM; actives 0.098% (n = 340,000); AID 743397;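 active = mean replicate inhibition of at least 30% and at least 1% of replicates passing that level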;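 also: 0% = median of the neutral control wells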
* = called active by the depositor; / = not tested or not shown; + = active, no number.

SMILES	CAL PDZ FP-1	ARNT TACC3 PPI	CAL PDZ FP-2	CaV13 ICDI inh
O=C(CSc1nnc(CNC(=O)c2ccccc2F)o1)NCc1ccco1	-1	3	62*	-2
CC(=O)C1=C(C)NC(=S)NC1c1cc([N+](=O)[O-])ccc1O (stereo not drawn)	2	4	64*	-4
CN(C)S(=O)(=O)n1cc(/C=C(\NC(=O)c2ccccc2F)C(=O)N2CCCC2)c2ccccc21	-3	-2	-1	-2
CCOC(=O)c1c2ccc(OCC(=O)N/N=C/c3ccc(C)cc3)cc2n2ccccc12	-1	-9	-6	/
Cc1c(NC(=S)N/N=C/c2cc([N+](=O)[O-])ccc2O)c(=O)n(-c2ccccc2)n1C	-2	70*	-3	-4
O=C(N/N=C1/CCS(=O)(=O)c2ccc(F)cc21)c1cccnc1	0	-8	/	1
COc1ccc(C2C3=C(CCCC3=O)N(CC(=O)O)C3=C2C(=O)CCC3)cc1Br	/	/	/	0
O=C(C[C@H]1CC[C@H](NS(=O)(=O)c2ccc(F)cc2)[C@@H](CO)O1)NC1CCC1	/	-3	/	/
O=C(N[C@@H](Cc1c[nH]c2ccccc12)C(=O)O)C1CCN(S(=O)(=O)c2cccs2)CC1	/	-74	71*	-3
O=C(CSc1nnc(CNC(=O)c2ccco2)o1)Nc1ccc(F)cc1	-4	1	57*	-3
O=C(C[C@H]1CC[C@@H](NS(=O)(=O)c2ccc(F)cc2)[C@@H](CO)O1)NCc1ccc(Cl)c(Cl)c1	/	16	/	/
C[C@H](CO)N1C[C@H](C)[C@H](CN(C)Cc2ccc(C(F)(F)F)cc2)Oc2ccc(NC(=O)Nc3ccc4c(c3)OCO4)cc2C1=O	/	7	/	/
CCN(CC)CCN1C(=O)C(=O)/C(=C(/O)c2c(C)[nH]c(C(=O)OC)c2C)C1c1cccnc1 (stereo not drawn)	1	-9	44*	-3
CC(C)(C)c1csc(N/N=C/c2ccc(O)cc2)n1	0	9	/	64*
O=C1NN(c2ccccc2)C(=O)/C1=C\c1ccccc1	-1	8.4*	8	-5
O=C(N/N=C/c1cc(Br)ccc1O)c1ccncc1	/	61*	113*	-3
Cc1cc(C)n2c(SCC(=O)N(CC(C)C)c3c(N)n(CC(C)C)c(=O)[nH]c3=O)nnc2n1	-1	-6	70*	-7
O=C1OC(CO)CN1Cc1ccccc1 (stereo not drawn)	/	-3	58*	-3
CCc1c(C)nc(Nc2nc(C)c3cc(OC)ccc3n2)[nH]c1=O	-5	20	-3	/
CCOc1ccc(NC(=S)NCc2nc3ccccc3[nH]2)cc1	-4	5	7	-5
O=C(C[C@@H]1C[C@@H]2c3cc(NC(=O)Cc4ccncc4)ccc3O[C@@H]2[C@@H](CO)O1)NCCN1CCCCC1	/	5	/	/
Cn1nc(C(=O)Nc2nc(-c3ccccn3)cs2)c2ccccc2c1=O	-2	/	85*	-6
COc1cc(-c2nnc(SCC(=O)O)n2-c2ccccc2)cc(OC)c1OC	/	-11	69*	-19
CO[C@@H]1CN(C)C(=O)c2cc(NC(=O)NC3CCCCC3)ccc2OC[C@H](C)N(C)C[C@@H]1C	/	-3	/	/
O=C1c2cccc(NCCNCCO)c2C(=O)c2cccc(NCCNCCO)c21	2	47*	-8	-6
SMILES	CAL PDZ FP-1	ARNT TACC3 PPI	CAL PDZ FP-2	CaV13 ICDI inh
O=[N+]([O-])c1ccc(Cl)c2cccnc12	-2	-8	-2	6
CC(C)c1ccc2c(c1)C1(NN=C(c3ccccc3)S1)C(=O)N2 (stereo not drawn)	0	50*	-1	/
Cc1ccc(CSc2ccc3nnc(-c4ccccn4)n3n2)cc1	-1	11	-6	-28
CC(C)N1C(=O)CCC1C(=O)N1CCCc2ccccc21 (stereo not drawn)	0	13*	-2	-6
O=C(C[C@H]1C[C@@H]2c3cc(NC(=O)C4CCC4)ccc3O[C@@H]2[C@H](CO)O1)NCc1ccc(-c2ccccc2)cc1	/	0	/	/
COCCNC(=S)N/N=C/c1ccc(-c2ccc([N+](=O)[O-])cc2)o1	-1	-1	-2	+
C[C@H](CO)N1C[C@H](C)[C@H](CN(C)C(=O)CC2CC2)Oc2cc(-c3cccnc3)ccc2S1(=O)=O	/	-1	/	/
O=C(N[C@@H](Cc1c[nH]c2ccccc12)C(=O)O)C1CCN(S(=O)(=O)c2ccc(Cl)cc2)CC1	-1	/	32*	-4
COCC(=O)N/N=C\c1ccccc1OC/C=C/c1ccccc1	-3	6	-7	-5
C[C@H](CO)N1C[C@H](C)[C@H](CN(C)C(=O)NC2CCCCC2)Oc2ccc(NC(=O)C3CCCCC3)cc2CC1=O	/	0	/	/
CN1CCN(C(=O)C[C@H]2C[C@H]3c4cc(NC(=O)Nc5ccccc5F)ccc4O[C@H]3[C@@H](CO)O2)CC1	/	-5	/	/
CN(CC(=O)Nc1ccccc1Cl)C(=O)COC(=O)c1ccc([N+](=O)[O-])s1	0	46*	-3	-3
O=C(C[C@@H]1C=C[C@H](NC(=O)Nc2ccc(C(F)(F)F)cc2)[C@@H](CO)O1)NCc1ccccn1	/	7	/	/
O=C(COC(=O)c1ccccn1)c1cccc(Br)c1	-2	50*	-2	-2
COCCCNC(=O)Cc1ccc(S(=O)(=O)N2CCOCC2)s1	-1	/	43*	-17
O=c1[nH]c(=O)n(C2CCCCCC2)c(O)c1C=NCc1ccc(F)cc1	-7	6	34*	-6
O=[N+]([O-])c1c(Nc2ccccc2O)ccc2nonc12	-1	2	36*	-5
CC(=O)Nc1ccc(Oc2ncccn2)cc1	-1	-2	2	/
C=CCOc1ccc(/C(O)=C2/C(=O)C(=O)N(CCCN3CCOCC3)C2c2ccc(OC)cc2)cc1 (stereo not drawn)	/	3	40*	-4
O=C(C[C@H]1C[C@H]2c3cc(NC(=O)CC4CC4)ccc3O[C@H]2[C@@H](CO)O1)NCc1cccc(F)c1	/	-3	/	/
CC(=O)N(C)C[C@H]1Oc2ncc(-c3cccc(F)c3)cc2C(=O)N([C@@H](C)CO)C[C@@H]1C	/	-5	/	/
Oc1ccc(/C=C/c2ccc3ccccc3n2)cc1	0	-12	69*	-38
O=C(CSc1nnc(-c2cccnc2)o1)Nc1nccs1	-2	50*	0	-15
Cc1cc(C)n(C(=O)c2cccc(S(=O)(=O)N3CCOCC3)c2)n1	0	3	64*	-5
Oc1c(C(Nc2ccccn2)c2ccccn2)ccc2cccnc12 (stereo not drawn)	-3	/	-2	-3
c1ccc(-c2nc3ccccc3nc2-c2ccccn2)nc1	-2	14	23	-5
